# Only some compounds are listed: those with a hit (about 2.1% of all), similar ones and a draw of the others.
# GSK3 alpha inh = blockers of GSK3A enzyme activity – biochemical, luminescence, cell-free homogeneous, HTS, primary screen. GSK-3 alpha kinase, ADP-Glo luminescence, 60 min. inhibition, % at 10 µM. actives 0.1% (n = 320,000);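 active = more than half of replicates show inhibition above 20%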;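 also: GST-tagged GSK-3 alpha with peptide substrate and 25 µM ATP; 0% = DMSO neutral wells and 100% = GW8510 positive control wells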
# GSK3B inh = human GSK3beta kinase inhibitors, primary screen, biochemical, cell-free homogeneous, HTS; GST-GSK3beta kinase, ADP-Glo luminescence, 60 min; active compounds read low; activity score (negative = inhibition), % at 10 µM; actives 0.038% (n = 300,000); AID 2097, 2009;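 active = more than half of replicate wells score below -50%, meaning over 50% inhibition versus plate controls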;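 also: 0% = median DMSO wells and -100% = median GW8510 positive control wells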
# Target sequence (P49841 whole entry, looked up): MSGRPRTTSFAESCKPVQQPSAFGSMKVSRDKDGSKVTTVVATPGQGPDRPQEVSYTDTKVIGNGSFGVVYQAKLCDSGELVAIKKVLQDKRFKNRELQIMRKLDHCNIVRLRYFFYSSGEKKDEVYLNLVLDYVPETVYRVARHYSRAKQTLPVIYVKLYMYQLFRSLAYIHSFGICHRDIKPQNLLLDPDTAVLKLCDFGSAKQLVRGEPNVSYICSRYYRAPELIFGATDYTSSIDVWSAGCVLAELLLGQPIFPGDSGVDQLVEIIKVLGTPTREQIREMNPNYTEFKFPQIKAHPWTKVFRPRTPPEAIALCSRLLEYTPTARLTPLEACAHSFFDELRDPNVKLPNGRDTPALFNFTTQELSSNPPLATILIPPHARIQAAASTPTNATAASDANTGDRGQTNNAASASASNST
#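 Test system: GST-fused GSK3beta enzyme, cell-free | Quantity: 1.6 ng GST-GSK3beta enzyme per well | Reagent: 25 µM ATP with peptide substrate | Schedule: 60 min enzyme reaction, room temperature | Signal: Luminescent ADP-Glo measurement of ADP formed | Read-out basis: Score relative to plate controls | Control set: DMSO and 20 µM GW8510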
# STK33 inh = inhibitors of purified STK33 kinase, primary screen, biochemical, ADP-Glo luminescence, homogeneous, cell-free; Serine/threonine-protein kinase 33 (Homo sapiens), Q9BYT3; MBP phosphorylation; actives 0.073% (n = 320,000); inhibition, % at 10 µM; AID 2661, 2010;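 active = inhibition at or above 25%, using the most active replicate where run in duplicate; inactive = inhibition below 25%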
# MEKK2 mut-MEK5 = MEK5 binding signal on mutant MEKK2 PB1, primary screen, biochemical, multiplex bead flow cytometry, Alexa488-MEK5 | Alexa488-MEK5 binding to MEKK2 mutant | percent response, % at 10 µM | actives 0.35% (n = 290,000); in the data active = percent response above about 24%, passing the limit was not always enough
# MEKK3 PB1 HTS = modulators of MEKK3-MEK5 PB1 binding, primary screen, biochemical, wildtype MEKK3, multiplex bead flow cytometry, Alexa488-MEK5 | Mitogen-activated protein kinase kinase kinase 3 (Homo sapiens), Q99759 | bead-based flow cytometry, Alexa488-MEK5 binding to MEKK3; actives lie on both sides; 0 = blocked by unlabeled MEK5, 100 = vehicle | binding response (% of control), % at 10 µM | actives 1.4% (n = 290,000);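 active = binding response more than 3 SD above or below the average of its plate-row segment, actives on both sides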;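 also: Alexa488 bead fluorescence after subtracting the streptavidin-only scavenger bead signal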
# MEKK2wt PB1 HTS = modulators of MEK5 binding to wildtype MEKK2, primary screen, biochemical, multiplex bead flow cytometry, Alexa488-MEK5. binding response (% of control), % at 10 µM. Mitogen-activated protein kinase kinase kinase 2 (Homo sapiens), Q9Y2U5. Alexa488-MEK5 binding to MEKK2 WT; actives lie on both sides. actives 1.1% (n = 290,000); in the data active = binding response below about 67% or above about 130%
# MEKK2wt confirm = modulators of MEK5 binding to wildtype MEKK2, confirmation, biochemical, single concentration, multiplex bead flow cytometry. shares compounds with MEKK3 PB1 HTS. Alexa488-MEK5 binding to MEKK2 WT; actives lie on both sides. binding response (% of control), % at 10 µM. actives 2.4% (n = 5,900). AID 1892, 2009; in the data active = binding response below about 16% or above about 210%; inactive = in between
# MEKK2mut confirm = mutant MEKK2 PB1-MEK5 binding signal retest – biochemical, single concentration, multiplex bead flow cytometry, confirmation; AID 1893, 2009; Alexa488-MEK5 binding to MEKK2 mutant; shares compounds with MEKK3 PB1 HTS; actives 2% (n = 5,900); percent response, % at 10 µM; in the data active = percent response mostly above about 71%, no sharp cut-off; inactive = mostly below about 38%;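 also: higher means compound restores mutant binding toward wildtype level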
# MEKK3-MEK5 inh = MEKK3 wild-type PB1 binding to MEK5, inhibitors, confirmation, biochemical, bead multiplex flow cytometry, single concentration, wildtype. shares compounds with MEKK3 PB1 HTS. Alexa488-MEK5 binding to MEKK3; active compounds read low. binding response (% of control), % at 10 µM. actives 1.8% (n = 5,900). AID 1894, 2009;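 active = binding response below 72% of control, or above a set upper limit, though filed actives all read lower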;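 also: 100% = DMSO only wells and 0% = binding blocked by excess unlabeled MEK5; lower values mean stronger disruption of MEK5 binding to MEKK3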
# Starred values were filed as active, the others as inactive; . = no result given; [ ] = another dose, or the depositor's remark.
SMILES,GSK3 alpha inh,GSK3B inh,STK33 inh,MEKK2 mut-MEK5,MEKK3 PB1 HTS,MEKK2wt PB1 HTS,MEKK2wt confirm,MEKK2mut confirm,MEKK3-MEK5 inh
COc1cc(/C=N/NC(=S)Nc2cccc(C(=O)O)c2)ccc1O,2,3,1,2,143*,111,102,9,102
Cc1cc(F)ccc1S(=O)(=O)N1CCCOC1CNC(=O)C(=O)NCc1cccnc1 (stereo not given),0,0,0,6,103,109,.,.,.
CCC1CCCCN1S(=O)(=O)c1ccc(C(=O)N(CCCN(C)C)c2nc3cc4c(cc3s2)OCO4)cc1 (stereo not given),1,-4,1,24*,109,156*,144,31,106
COc1ccc(N=C2S/C(=C\c3ccc(Cl)c([N+](=O)[O-])c3)C(=O)N2CCN(C)C)cc1,-2,-1,4,69*,106,182*,135,42,103
CCN1/C(=C/c2ccc3cc(C)ccc3[n+]2C)Sc2ccc3sccc3c21,.,.,.,.,0.0*[inhibitor],.,7.0*[inhibitor],-33,31*
CSc1nc2sc3c(c2c(=O)[nH]1)CCC(C)C3 (stereo not given),-3,-6,0,2,97,96,.,.,.
CCOc1cc(/C=N/NC(=O)CSc2nnc(C)s2)ccc1OCc1ccccc1Cl,9,2,-1,-1,132*,101,106,3,102
OCCNc1ncnc2c1c(-c1ccccc1)c(-c1ccccc1)n2Cc1ccco1,-5,3,-2,1,101,103,.,.,.
COc1ccccc1N1CCN(C(=O)CN(c2ccccc2OC)S(=O)(=O)c2ccccc2)CC1,0,-2,0,2,99,98,.,.,.
CC(NCc1ccc(OCc2ccc(Cl)cc2)cc1)C(O)c1ccccc1 (stereo not given),6,-4,-1,4,94,144*,160,33,96
Cc1ccc(S(=O)(=O)N(CC(=O)Nc2cccc([N+](=O)[O-])c2)C2CCCCC2)cc1,-2,1,0,2,104,109,.,.,.
NCCSc1c(-c2ccccc2)[nH]c2ccccc12,-1,0,2,25*,118,146*,141,35,109
CN1CCN(S(=O)(=O)c2ccc3c(c2)NC(=O)C2CCCN32)CC1 (stereo not given),4,0,-3,0,108,102,.,.,.
O=C(O)CCCCCNC(=O)C(=O)C1C(=O)Nc2ccccc21 (stereo not given),-1,-2,-1,2,101,100,.,.,.
CCN(CC)S(=O)(=O)c1ccc2c(c1)N(CC(=O)NCCc1ccc(S(N)(=O)=O)cc1)C(=O)CO2,-1,0,0,1,100,101,.,.,.
CCS(=O)(=O)N1Cc2ccccc2CC1C(=O)Nc1ccc(OC)cc1 (stereo not given),1,-1,-1,-23,2.0*[inhibitor],1.0*[inhibitor],96,-4,97
O=C(N/N=C/c1c(O)n(-c2ccc(Cl)cn2)c(=O)c2ccccc12)C1CC1,-2,2,0,14,98,111,.,.,.
COc1cc(C(C)=O)ccc1COc1ccc(C(=O)OCC(N)=O)cc1OC,0,1,0,-1,72*[inhibitor],98,110,12,107
Cc1ccc(-c2c(C(=O)N/N=C/c3ccoc3)nnn2-c2nonc2N)cc1,0,2,-1,-6,95,93,.,.,.

# Screening results as filed in PubChem BioAssay.
